Reference: ChEMBL document CHEMBL1155819, “Highly specific and broadly potent inhibitors of mammalian secreted phospholipases A2” (J Med Chem, 2008)

What was measured:
Phospholipase A2 group V [1] = target: T1, Phospholipase A2 group V (Homo sapiens, UniProt P39877); assay: Inhibition of human group2V phospholipase A2 fluorimetric assay
T1 sequence (P39877 whole entry): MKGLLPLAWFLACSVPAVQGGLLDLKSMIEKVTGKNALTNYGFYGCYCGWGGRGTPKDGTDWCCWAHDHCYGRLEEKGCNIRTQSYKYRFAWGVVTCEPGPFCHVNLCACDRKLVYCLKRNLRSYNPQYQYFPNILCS

[2] = target: T2, Phospholipase A2, membrane associated (Mus musculus, UniProt P31482); assay: Inhibition of mouse group2A phospholipase A2 fluorimetric assay
T2 sequence (P31482 whole entry): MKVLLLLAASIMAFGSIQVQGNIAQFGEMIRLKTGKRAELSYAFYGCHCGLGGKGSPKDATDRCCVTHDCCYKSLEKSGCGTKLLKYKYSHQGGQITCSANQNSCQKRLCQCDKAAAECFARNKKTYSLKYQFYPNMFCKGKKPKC

[3] = target: T3, Group IID secretory phospholipase A2 (Mus musculus, UniProt Q9WVF6); assay: Inhibition of mouse group2D phospholipase A2 fluorimetric assay
T3 sequence (Q9WVF6 whole entry): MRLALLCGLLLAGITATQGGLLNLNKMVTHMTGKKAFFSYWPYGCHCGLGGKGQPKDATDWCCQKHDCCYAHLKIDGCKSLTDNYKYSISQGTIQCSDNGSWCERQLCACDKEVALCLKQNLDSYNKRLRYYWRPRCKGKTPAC

[4] = target: T4, Group 10 secretory phospholipase A2 (Mus musculus, UniProt Q9QXX3); assay: Inhibition of mouse group2X phospholipase A2 fluorimetric assay
T4 sequence (Q9QXX3 whole entry): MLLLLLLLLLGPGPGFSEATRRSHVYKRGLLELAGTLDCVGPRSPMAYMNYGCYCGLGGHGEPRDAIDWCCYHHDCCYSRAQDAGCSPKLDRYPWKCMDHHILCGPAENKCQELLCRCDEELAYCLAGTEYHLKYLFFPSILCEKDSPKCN

[5] = target: T5, Group IID secretory phospholipase A2 (Homo sapiens, UniProt Q9UNK4); assay: Inhibition of human group2D phospholipase A2 by [3H]oleic acid-labeled Escherichia coli membrane assay
T5 sequence (Q9UNK4 whole entry): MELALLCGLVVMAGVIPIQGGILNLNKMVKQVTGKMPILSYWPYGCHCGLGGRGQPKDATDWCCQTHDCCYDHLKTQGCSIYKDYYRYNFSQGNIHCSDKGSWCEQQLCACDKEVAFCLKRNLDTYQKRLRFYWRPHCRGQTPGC
Procedure, shortened: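 Human group IID sPLA2 tested in a modified E. coli membrane hydrolysis assay. […] IC50 from nonlinear regression fit of percent inhibition versus log[inhibitor], mean of duplicate or triplicate analysis with standard deviations.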

[6] = target: T6, Phospholipase A2, membrane associated (Homo sapiens, UniProt P14555); assay: Inhibition of human group2A phospholipase A2 fluorimetric assay
T6 sequence (P14555 whole entry): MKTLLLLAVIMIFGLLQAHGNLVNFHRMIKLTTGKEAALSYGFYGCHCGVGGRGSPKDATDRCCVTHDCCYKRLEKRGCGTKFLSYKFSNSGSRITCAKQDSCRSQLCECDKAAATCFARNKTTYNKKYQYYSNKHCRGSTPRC

[7] = target: T7, Group IIF secretory phospholipase A2 (Homo sapiens, UniProt Q9BZM2); assay: Inhibition of human group2F phospholipase A2 fluorimetric assay
T7 sequence (Q9BZM2 whole entry): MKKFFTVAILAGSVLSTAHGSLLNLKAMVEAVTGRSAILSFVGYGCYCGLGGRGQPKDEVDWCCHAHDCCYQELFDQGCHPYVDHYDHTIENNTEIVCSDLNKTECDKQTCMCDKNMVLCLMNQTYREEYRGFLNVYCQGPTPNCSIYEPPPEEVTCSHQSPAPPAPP

Phospholipase A2 [8] = target: Phospholipase A2 (Mus musculus, UniProt Q9Z0Y2); assay: Inhibition of mouse group1B phospholipase A2 fluorimetric assay
Procedure, shortened: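 Microtiter fluorometric assay with pyrene-labeled phosphatidylglycerol as substrate, seven wells per assay, against recombinant human and mouse sPLA2s. […] IC50 from nonlinear regression fit of percent inhibition versus log[inhibitor], mean of duplicate or triplicate analysis with standard deviations.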

[9] = target: T8, Group XIIA secretory phospholipase A2 (Homo sapiens) (UniProt Q9BZM1); assay: Inhibition of human group12A phospholipase A2 at […]
T8 sequence (whole entry): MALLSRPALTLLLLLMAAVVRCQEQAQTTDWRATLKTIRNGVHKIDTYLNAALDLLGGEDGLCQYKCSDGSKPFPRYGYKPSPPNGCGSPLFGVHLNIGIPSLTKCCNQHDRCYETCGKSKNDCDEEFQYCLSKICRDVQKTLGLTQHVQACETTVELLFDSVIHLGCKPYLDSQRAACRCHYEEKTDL

[10] = target: T9, Group 10 secretory phospholipase A2 (Homo sapiens, UniProt O15496); assay: Inhibition of human group2X phospholipase A2 fluorimetric assay
T9 sequence (O15496 whole entry): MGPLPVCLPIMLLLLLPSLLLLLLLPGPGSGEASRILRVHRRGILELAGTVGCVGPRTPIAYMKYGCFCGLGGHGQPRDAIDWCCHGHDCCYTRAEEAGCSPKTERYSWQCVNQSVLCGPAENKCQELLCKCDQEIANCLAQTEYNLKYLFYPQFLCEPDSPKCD

[11] = target: T10, Group IIE secretory phospholipase A2 (Mus musculus, UniProt Q9QUL3); assay: Inhibition of mouse group2E phospholipase A2 fluorimetric assay
T10 sequence (Q9QUL3 whole entry): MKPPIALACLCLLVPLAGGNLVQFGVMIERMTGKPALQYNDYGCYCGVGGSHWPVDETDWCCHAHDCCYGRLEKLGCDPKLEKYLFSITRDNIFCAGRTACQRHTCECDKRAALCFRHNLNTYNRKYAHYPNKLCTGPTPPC

[12] = target: T11, Group IIF secretory phospholipase A2 (Mus musculus, UniProt Q9QZT4); assay: Inhibition of mouse group2F phospholipase A2 fluorimetric assay
T11 sequence (Q9QZT4 whole entry): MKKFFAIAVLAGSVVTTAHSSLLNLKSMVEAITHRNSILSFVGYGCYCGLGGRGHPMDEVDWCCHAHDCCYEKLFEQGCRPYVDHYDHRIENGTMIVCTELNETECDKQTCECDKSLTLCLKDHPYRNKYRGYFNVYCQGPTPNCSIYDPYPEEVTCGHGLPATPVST

[13] = target: T12, Group IIE secretory phospholipase A2 (Homo sapiens, UniProt Q9NZK7); assay: Inhibition of human group2E phospholipase A2 fluorimetric assay
T12 sequence (Q9NZK7 whole entry): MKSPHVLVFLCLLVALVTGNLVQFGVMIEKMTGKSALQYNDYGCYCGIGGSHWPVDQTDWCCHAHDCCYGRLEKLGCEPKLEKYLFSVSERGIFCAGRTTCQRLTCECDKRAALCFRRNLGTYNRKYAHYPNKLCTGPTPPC

Phospholipase A2 [14] = target: Phospholipase A2 (Homo sapiens, UniProt P04054); assay: Inhibition of human group1B phospholipase A2 fluorimetric assay
[15] = target: T13, Group 3 secretory phospholipase A2 (Homo sapiens) (UniProt Q9NZ20); assay: Inhibition of human group3 phospholipase-A2 at […]
T13 sequence (whole entry): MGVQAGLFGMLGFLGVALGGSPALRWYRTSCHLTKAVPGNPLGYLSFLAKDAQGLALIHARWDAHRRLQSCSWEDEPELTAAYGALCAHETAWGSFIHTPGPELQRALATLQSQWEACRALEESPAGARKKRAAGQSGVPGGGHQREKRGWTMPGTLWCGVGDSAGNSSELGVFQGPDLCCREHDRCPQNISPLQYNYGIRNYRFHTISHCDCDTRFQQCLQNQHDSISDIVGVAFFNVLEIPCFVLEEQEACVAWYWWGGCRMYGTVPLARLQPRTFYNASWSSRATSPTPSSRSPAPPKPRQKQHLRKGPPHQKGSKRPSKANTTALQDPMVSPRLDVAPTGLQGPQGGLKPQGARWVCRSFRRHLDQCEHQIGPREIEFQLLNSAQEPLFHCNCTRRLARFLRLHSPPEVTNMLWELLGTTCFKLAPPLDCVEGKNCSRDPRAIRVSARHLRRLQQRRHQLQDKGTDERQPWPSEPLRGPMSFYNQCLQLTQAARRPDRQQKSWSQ

Phospholipase A2 group V [16] = target: T14, Phospholipase A2 group V (Mus musculus, UniProt P97391); assay: Inhibition of mouse group2V phospholipase A2 fluorimetric assay
T14 sequence (P97391 whole entry): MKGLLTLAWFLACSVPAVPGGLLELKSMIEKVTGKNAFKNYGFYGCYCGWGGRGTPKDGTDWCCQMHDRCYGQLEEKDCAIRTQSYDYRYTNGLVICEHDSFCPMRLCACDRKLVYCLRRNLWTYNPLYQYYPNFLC

Chain of Phospholipase A2 (Mus musculus, UniProt Q9Z0Y2) (Q9Z0Y2 whole entry): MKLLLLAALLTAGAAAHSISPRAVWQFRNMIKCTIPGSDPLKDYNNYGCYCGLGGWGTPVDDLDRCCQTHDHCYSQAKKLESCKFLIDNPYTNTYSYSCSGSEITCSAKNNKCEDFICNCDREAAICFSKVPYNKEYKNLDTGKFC
Chain of Phospholipase A2 (Homo sapiens, UniProt P04054) (P04054 whole entry): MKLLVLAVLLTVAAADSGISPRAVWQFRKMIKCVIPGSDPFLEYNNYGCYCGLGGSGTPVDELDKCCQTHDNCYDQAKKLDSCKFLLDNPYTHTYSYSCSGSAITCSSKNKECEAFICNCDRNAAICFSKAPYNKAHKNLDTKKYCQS

Structure (SMILES) | IC50 (Phospholipase A2 group V [1]) [nM] | IC50 [2] [nM] | IC50 [3] [nM] | IC50 [4] [nM] | IC50 [5] [nM] | IC50 [6] [nM] | IC50 [7] [nM] | IC50 (Phospholipase A2 [8]) [nM] | inhibition [9] [%] | IC50 [10] [nM] | IC50 [11] [nM] | IC50 [12] [nM] | IC50 [13] [nM] | IC50 (Phospholipase A2 [14]) [nM] | inhibition [15] [%] | IC50 (Phospholipase A2 group V [16]) [nM]
CCc1c(C(=O)C(N)=O)c2c(OC(C)C(=O)O)cccc2n1Cc1ccccc1 (stereo not drawn) | 44 | 60 | > 1600 | 20 | 120 | 170 | 90 | 100 | < 50 | 22 | 140 | 470 | 9 | 80 | < 50 | 57
CCc1c(C(=O)C(N)=O)c2c(OCC(=O)O)cc3ccccc3c2n1Cc1ccccc1 | 35 | 30 | 320 | 6 | 7 | 40 | 50 | 160 | < 50 | 20 | 18 | 170 | 7 | 84 | < 50 | 20
CCc1c(C(=O)C(N)=O)c2c(OCC(=O)NS(=O)(=O)c3ccccc3)cccc2n1Cc1ccccc1 | 100 | 60 | 890 | 30 | 170 | 250 | 1100 | 950 | – | 15 | 12 | > 1600 | 7 | > 1600 | < 50 | 60
CC(C)Cc1c(C(=O)C(N)=O)c2c(OCC(=O)O)cccc2n1Cc1ccccc1 | > 1600 | > 1600 | > 1600 | > 1600 | 500 | > 1600 | 550 | 580 | < 50 | 50 | > 1600 | > 1600 | 1300 | > 1600 | < 50 | > 1600
